The list is not random: actives were taken first. Their share in the collection is about 3.5%.
MrgX1 PAM – allosterically activates human MrgX1 receptor signaling | MrgX1-HEK293, Fluo-4 calcium flux, FDSS; hits give high values | B-score at 10 µM | AID 588675 | 310,000 compounds, 0.63% hits | Q96LB2;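 active means plate-corrected calcium response at least 3 library SD above typical, normal starting fluorescence, not activating the receptor alone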;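 further: compound read alongside a low EC10 to EC30 dose of BAM8-22 agonist; peak minus trough fluorescence over baseline measured at the second addition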
Target sequence (Q96LB2 whole entry, looked up): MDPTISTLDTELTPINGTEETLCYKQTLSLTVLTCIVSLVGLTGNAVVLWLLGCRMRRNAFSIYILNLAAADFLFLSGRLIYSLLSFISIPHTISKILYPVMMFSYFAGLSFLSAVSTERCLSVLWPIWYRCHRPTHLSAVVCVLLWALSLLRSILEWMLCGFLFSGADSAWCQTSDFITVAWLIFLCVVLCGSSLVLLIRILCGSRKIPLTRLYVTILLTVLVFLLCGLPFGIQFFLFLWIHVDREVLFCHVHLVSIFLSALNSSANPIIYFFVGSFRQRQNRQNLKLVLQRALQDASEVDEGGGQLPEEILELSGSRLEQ
RGS4 pot – potentiators or activators of RGS4 | HEK293 M3R/inducible RGS4, carbachol calcium flux Fluo4; hits give low values | B-score at 10 µM | 310,000 compounds, 0.92% hits;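 active means B-score of the integrated calcium signal more than 4 SD below the library mean, with starting fluorescence not abnormally high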;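 further: negative B-score means reduced calcium response which marks RGS4 activation or potentiation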
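Material: M3R-expressing HEK293 line, RGS4 induced by doxycycline | Schedule: Overnight RGS4 induction, 30 min dye load 37 °C, 20 min compound RT | Measured by: Fluo4 fluorescence kinetic imaging of calcium | Read-out: Integrated calcium ratio converted to B score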
MrgX1 antagonist – human MrgX1 receptor antagonism, primary screen | MRGX1-HEK293 calcium flux, Fluo-4, BAM8-22 antagonism; hits give low values | B-score at 10 µM | 310,000 compounds, 1.3% hits | AID 588676;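 active means calcium-response B-score plate-corrected more than 3 library SD below zero, starting fluorescence within 5 deviations, no agonist response on first addition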;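 further: peak minus trough fluorescence over baseline after final BAM8-22 challenge near maximal dose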
RGS4 block – inhibitors of human RGS4; B-score at 10 µM; HEK293 M3R/RGS4 inducible, Fluo-4 calcium flux; hits give high values; triggered by carbachol at its EC20; 310,000 compounds, 0.45% hits; P49798;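 active means B-score, a plate-corrected calcium signal, over three deviations above library mean, with baseline fluorescence within five deviations of library mean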;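 further: RGS4 expression induced by doxycycline in cells with stable M3 receptor; B-score is computed from the integrated fluorescence ratio over baseline after carbachol; higher B-score means a larger calcium signal and so more RGS4 inhibition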
Target sequence (P49798 whole entry, looked up): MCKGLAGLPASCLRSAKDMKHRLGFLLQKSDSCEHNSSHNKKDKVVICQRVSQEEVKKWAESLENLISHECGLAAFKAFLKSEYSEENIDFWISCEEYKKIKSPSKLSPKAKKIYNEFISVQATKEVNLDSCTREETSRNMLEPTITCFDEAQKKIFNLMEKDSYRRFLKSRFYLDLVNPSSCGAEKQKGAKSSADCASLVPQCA
MrgX1 agonist – activates human MrgX1 receptor signaling; Q96LB2; MrgX1-HEK293 cells, Fluo-4 calcium fluorescence, agonist mode; hits give high values; B-score at 10 µM; 310,000 compounds, 0.44% hits; AID 588627;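 active means calcium response B-score plate-corrected fluorescence ratio at least 3 library SD, with starting fluorescence B-score inside 5 SD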
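Test system: HEK293 cells stably expressing human MrgX1 receptor; amount: 15,000 cells per well; doses: compound delivered in addition one of three; times: overnight plating before 1 h dye loading; detection: Fluo-4 NW calcium-flux fluorescence, kinetic read; read-out basis: B-scored fluorescence response ratio; controls: positive and negative controls per plate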
RGS4 inh valid – RGS4 inhibitor validation. shares compounds with RGS4 block. HEK293 M3R/RGS4, carbachol calcium Fluo-4 fluorescence; carbachol added at its EC20; 0 = buffer wells, 100 = carbachol control. calcium response, % at 10 µM. 1,700 compounds, 65% hits. AID 492999;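 active means duplicate-averaged calcium response above the buffer-only control mean plus 5 SD of those controls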;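 further: integrated fluorescence ratio F max minus min over baseline F0; higher response in RGS4-induced cells means RGS4 inhibition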
RGS4 uninduced – counter-screen for RGS4 inhibitors: effect in non-induced cells; shares compounds with RGS4 block; HEK293 M3R non-induced, carbachol calcium Fluo-4; submaximal (EC20) carbachol stimulus; buffer wells 0%, carbachol control wells 100%; activity (percent), % at 10 µM; 1,900 compounds, 20% hits; call rule not given here;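 further: RGS4 induction absent so cells express M3R without RGS4; higher means more calcium signal and flags a non-specific hit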
RGS4 inh ctr2 – signal in non-induced cells without carbachol, RGS4 inhibitor counter-screen | HEK293 M3R/RGS4 non-induced, Fluo-4 calcium, no carbachol; normalised: buffer wells 0%, carbachol wells 100% | AID 493001 | shares compounds with RGS4 block | 1,900 compounds, 22% hits | calcium response (agonist-mode artifact), % at 10 µM;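 active means duplicate-averaged calcium rise in uninduced cells above buffer wells' mean plus 5 SD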
Hits are given with their value; n = inactive; x = no result given.

SMILES	MrgX1 PAM	RGS4 pot	MrgX1 antagonist	RGS4 block	MrgX1 agonist	RGS4 inh valid	RGS4 uninduced	RGS4 inh ctr2
Oc1c(Br)cc(Br)cc1CNc1ccc(F)cc1	n	n	n	6.5	n	n	n	n
COc1cc(C(=O)N/N=C/c2ccc(OC(=O)c3cccc(C)c3)cc2)ccc1O	n	n	n	n	n	x	x	x
CCOC(=O)N1C=CC(C)=C[C@@H]2[C@@H](N3C(=O)c4ccccc4C3=O)C(=O)N21	n	n	n	n	n	x	x	x
CC1CCCC(C)N1C(=O)CSc1nnc(C2CCCCC2)o1 (stereo not drawn)	n	n	n	n	n	x	x	x
O=C(CSc1ncn[nH]1)N1N=C2/C(=C/c3ccccc3)CCCC2C1c1ccccc1 (stereo not drawn)	n	n	n	5.1	n	10%	n	n
Cc1noc2ncnc(Oc3ccc(F)cc3)c12	n	n	n	n	n	x	x	x
CC(C)=CCc1c(O)cc2c(=O)c3ccc(O)cc3oc2c1O	n	n	n	11	n	9.0%	n	n
Cc1ccccc1C(=O)Nc1cccc(NC(=S)NC(=O)c2cccs2)c1	n	n	n	n	n	x	x	x
COc1ccccc1-n1cc(CN2CCN(C3CCCC3)C(CCO)C2)cn1 (stereo not drawn)	n	n	n	n	n	x	x	x
S=C1NC[C@H](Cc2ccccc2)N1CCCCC1CCCCC1	n	n	n	n	n	n	n	n
CCOCCCNCc1ccc(OCc2ccccc2Cl)cc1	n	n	n	n	n	x	x	x
COc1ccc(Cc2noc(CN3CCN(C4CCc5ccccc5C4)CC3)n2)cc1OC (stereo not drawn)	n	n	n	n	n	x	x	x
CCNC(=O)CC1C(=O)N(c2ccccc2)C(=O)N1Cc1ccc(OC)cc1 (stereo not drawn)	n	n	n	n	n	x	x	x
CCN(CC)CCOc1ncnc2c1oc1ccccc12	n	n	n	n	n	x	x	x
C/C(=N\NC(=O)Cn1nnc2ccccc21)c1ccco1	n	n	n	n	n	x	x	x
O=C(NN=C1CCCC1)c1[nH]c2ccc(Cl)cc2c1-c1ccccc1	n	n	n	11	n	50%	n	n
COC(=O)c1sc(N2C(=O)C(O)=C(C(=O)c3ccc(C)o3)C2c2cc(OC)ccc2OC)nc1C (stereo not drawn)	n	n	n	7.3	n	46%	47%	n
CC(NCC(O)COCCC12CC3CC(CC(C3)C1)C2)c1ccccc1 (stereo not drawn)	n	n	n	4.7	n	n	n	24%
Cc1ccc(Nc2nc(N)c3ccccc3n2)cc1Cl	n	n	n	7.3	n	9.5%	n	n
CCOC(=O)CSC1=NC(=O)/C(=C/c2ccc(OC)cc2)S1	n	n	n	4.8	n	34%	n	85%
CCCc1ccc(OCc2ccc(C(=O)N3CCSCC3)o2)cc1	n	n	n	n	n	x	x	x
CN(C)c1ccc(NC(=O)CN2CCC(N3CCCCC3)CC2)cc1	n	n	n	n	n	x	x	x
CC(=O)N1CCc2c(sc3c2c(=O)n(Cc2ccccc2)c(=O)n3CC(=O)NCC2CCCO2)C1 (stereo not drawn)	n	n	n	n	n	x	x	x
Nn1c(=O)[nH]c2c([nH]c3ccccc32)c1=O	n	n	n	5.89	n	n	n	n
N#Cc1c(NC(=O)c2ccc(Cn3cc(Br)cn3)o2)sc2c1CCCCC2	n	n	n	n	n	x	x	x
SMILES	MrgX1 PAM	RGS4 pot	MrgX1 antagonist	RGS4 block	MrgX1 agonist	RGS4 inh valid	RGS4 uninduced	RGS4 inh ctr2
O=[N+]([O-])c1ccccc1COc1ccc(Cl)c2cccnc12	n	n	n	n	n	x	x	x
CC1(C)CC(=O)C(C(C#Cc2ccccc2)C2=C(O)CC(C)(C)CC2=O)=C(O)C1	n	n	n	8	n	44%	n	22%
O=C(N/N=C/c1ccco1)c1cccc(S(=O)(=O)Nc2ccccc2Cl)c1	n	n	n	n	n	x	x	x
COc1ccc(CNC(=O)CC2Sc3ccccc3NC2=O)cc1 (stereo not drawn)	n	n	n	n	n	x	x	x
Cc1cc(C)cc(NC(=S)NCc2cccn2C)c1	n	n	n	n	n	x	x	x
O=C(Nc1ccccc1)N1CCC(c2ccccc2)C1 (stereo not drawn)	n	n	n	n	n	x	x	x
O=C(Nc1ccc2c(c1)OCCO2)c1cccnc1Oc1ccccc1	n	n	n	4.72	n	5.5%	n	n
Nn1c(Cc2cccc3ccccc23)nnc1SCCOc1ccc(Br)cc1	n	n	n	n	n	n	n	n
COc1cccc(CN(C)C(=O)c2cc(COc3c(F)cccc3F)on2)c1	n	n	n	n	n	x	x	x
Cc1ccc(C(=O)/C=C\C(=O)c2ccc(C)cc2)cc1	n	n	n	n	n	n	n	n
CCOC(=O)C(C)/C(C)=N/NC(N)=S (stereo not drawn)	n	n	n	17	n	54%	n	n
COCCNc1nc(SC)nc2sc3c(c12)CCN(C)C3	n	n	n	n	n	x	x	x
Cc1ccc(C(=O)/C=C/c2ccc3ncccc3c2)cc1	n	n	n	7.8	n	22%	36%	n
Cc1ccc(CN2CCN(/N=C/c3ccc(N(C)C)cc3)CC2)cc1	n	n	n	8.8	n	n	n	n
CC1(C)N=C(SCC(=O)Nc2ccc(Cl)cc2)C(c2ccccc2)=N1	n	n	n	n	n	x	x	x
Cc1ccc(NC(=O)CN(C)C(=O)c2cccnc2Nc2cccc(C(F)(F)F)c2)cc1	n	n	n	6.83	n	18.5%	n	n
CC12CCC(=O)N1C(C(=O)Nc1nc3ccc(S(C)(=O)=O)cc3s1)CS2 (stereo not drawn)	n	n	n	n	n	x	x	x
CN1C(=O)C(C(=O)NC(C)(C)C)C2c3ccccc3OC13CCCCC23 (stereo not drawn)	n	n	n	n	n	x	x	x
Cc1cc(C(=O)CN2C(=O)NC(c3ccccc3)(c3ccccc3)C2=O)c(C)n1Cc1ccco1	n	n	n	7.5	n	17%	n	n
C=CC[N+](C)(C)C/C(Cl)=C(\Cl)c1ccccc1	n	n	n	n	n	x	x	x
COc1ccc(N2CCN(c3ccc(NC(=O)/C=C\C(=O)O)cc3)CC2)cc1	n	n	n	n	n	x	x	x
CC1CCN(Cc2c(O)ccc3c(=O)c(-c4nc5ccccc5s4)c(N)oc23)CC1	n	n	n	6.3	n	12%	n	n
CC(=O)C1=C(C)NC(=S)NC1c1cccc([N+](=O)[O-])c1 (stereo not drawn)	6.5	n	n	n	n	x	n	n
O=C(O)c1ccc2nc(-c3ccccc3)c(-c3ccccc3)nc2c1	n	n	n	n	n	x	x	x

Screening results as filed in PubChem BioAssay.
